Measurements from ChEMBL document CHEMBL1127591, “Novel prodrugs of alkylating agents derived from 2-fluoro- and 3-fluorobenzoic acids for antibody-directed enzyme prodrug therapy” (J Med Chem, 1994).

Assays:
[1] = Chemical half-life in percholate at 37 degree was determined; format: ADME; conditions: perchlorate solution
Summary of the method: (§1)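 Sodium perchlorate (0.1 M) at 37 °C. Hydrolysis was followed to effective completion by titrating the released acid with 0.01 M NaOH under N2 on an automatic titrator held at pH 7.4. Each compound was run at least twice, and t1/2 is the mean of all determinations.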

LS174T [2] = experiment: Compound was evaluated for its cytotoxicity without carboxypeptidase G2 in the colorectal cell line LS174T for 1 hour; format: functional, cell-based; conditions: Homo sapiens
Summary of the method: (§2)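 LS174T cells (2.5 × 10³/well) in DMEM + 10% FCS, 5% CO2, 37 °C. Exposed once for 1 h to six concentrations (1–800 μM), with or without CPG2 (6 units/mL final). Compounds and enzyme were freshly prepared. Cells washed three times, regrown 6 days, then fixed and stained. Viable-cell protein read by sulforhodamine B against untreated controls. Octuplicate wells.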

[3] = Kinetics of potential prodrugs as substrates for carboxypeptidase G2 was determined and reported as first order constant; format: ADME
Summary of the method: (§3)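 CPG2 cleavage of the benzoylglutamate amide bond in 100 mM Tris/HCl pH 7.3 with 260 μM ZnCl2 at 37 °C in a thermostated spectrophotometer. Absorbance fall was read at the wavelength of maximal prodrug–parent difference, chosen from 240–400 nm scans. Substrate 0.1–100 μM, CPG2 (0.01–1.0 unit) held constant per run. Michaelis–Menten fit. Duplicates.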

LS174T [4] = experiment: Compound was evaluated for its cytotoxicity with carboxypeptidase G2 in the colorectal cell line LS174T for 1 hour; format: functional, cell-based; conditions: Homo sapiens; summary of the method: as §2
[5] = Kinetics of potential prodrugs as substrates for carboxypeptidase G2 was determined and reported as Michaelis-Menten constant; format: ADME; summary of the method: as §3
[6] = Kinetics of potential prodrugs as substrates for carboxypeptidase G2 was determined and reported as apparent second order constant; format: ADME; summary of the method: as §3
[7] = Chemical half-life in percholate at 37 degree Centigrade; format: ADME; conditions: perchlorate solution; summary of the method: as §1

Row | SMILES | half-life [1] [h] | IC50 (LS174T [2]) [µM] | k cat [3] [s⁻¹] | IC50 (LS174T [4]) [µM] | Km [5] [µM] | k cat/Km [6] [M⁻¹ s⁻¹] | half-life [7] [h]
1 | CS(=O)(=O)OCCN(CCCl)c1ccc(C(=O)O)cc1 | 0.967 | 185 |  |  |  |  | 
2 | CS(=O)(=O)OCCN(CCCl)c1ccc(C(=O)N[C@@H](CCC(=O)O)C(=O)O)cc1 | 16.4 |  | 583 | 200 | 3.4 | 1.71e+08 | 
3 | CS(=O)(=O)OCCN(CCCl)c1ccc(C(=O)N[C@@H](CCC(=O)O)C(=O)O)c(F)c1 |  |  | 213 |  | 11 | 1.9e+07 | 
4 | O=C(O)CC[C@H](NC(=O)c1ccc(N(CCCl)CCCl)cc1)C(=O)O | 19.3 |  |  |  |  |  | 
5 | CS(=O)(=O)OCCN(CCOS(C)(=O)=O)c1ccc(C(=O)N[C@@H](CCC(=O)O)C(=O)O)cc1 |  |  |  |  |  |  | 0.7
6 | CS(=O)(=O)OCCN(CCCl)c1ccc(C(=O)N[C@@H](CCC(=O)O)C(=O)O)cc1F | 2.03 |  | 614 |  | 6 | 1.02e+08 | 
7 | O=C(O)CC[C@H](NC(=O)c1ccc(N(CCCl)CCCl)cc1F)C(=O)O |  | > 800 | 462 | > 800 | 15 | 3.1e+07 | 
8 | CS(=O)(=O)OCCN(CCCl)c1ccc(C(=O)O)c(F)c1 | 3.2 | > 800 |  |  |  |  | 
9 | CS(=O)(=O)OCCN(CCCl)c1ccc(C(=O)O)cc1F | 0.04 | 280 |  |  |  |  | 
10 | CS(=O)(=O)OCCN(CCOS(C)(=O)=O)c1ccc(C(=O)O)cc1F | 0.0317 | 480 |  |  |  |  | 
11 | O=C(O)CC[C@H](NC(=O)c1ccc(N(CCCl)CCCl)c(F)c1)C(=O)O | 2.45 | > 800 | 1028 | 390 | 10 | 1.03e+08 | 
12 | CS(=O)(=O)OCCN(CCOS(C)(=O)=O)c1ccc(C(=O)N[C@@H](CCC(=O)O)C(=O)O)cc1F | 0.15 |  | 565 |  | 17 | 3.3e+07 | 
